# ChEMBL document CHEMBL4715736, “Identification of anticancer agents based on the thieno[2,3-b]pyridine and 1H-pyrazole molecular scaffolds” (2016)
# Assays:
# Type in all cases: functional
# SNB-19 [1] = experiment: Growth inhibition of human SNB-19 cells assessed as cell growth at 100 uM incubated for 48 hrs by sulforhodamine B assay relative to control; settings: read-out: Activity
# UACC-62 [2] = experiment: Growth inhibition of human UACC-62 cells incubated for 48 hrs by sulforhodamine B assay
# Outline: (§1)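 NCI DTP 60-line human tumour panel. Dose-response curves were run only for ligands active in the initial 10 µM screen. GI50 (concentration giving 50% of maximal inhibition of proliferation) and TGI (concentration giving total growth inhibition) were derived from these curves.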
# RXF 393 = experiment: Growth inhibition of human RXF 393 cells assessed as cell growth at 1 uM incubated for 48 hrs by sulforhodamine B assay relative to control; settings: read-out: Activity
# K562 = experiment: Growth inhibition of human K562 cells assessed as cell growth at 0.1 uM incubated for 48 hrs by sulforhodamine B assay relative to control; settings: read-out: Activity
# MCF7 = experiment: Growth inhibition of human MCF7 cells incubated for 48 hrs by sulforhodamine B assay
# Outline: (§2)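 NCI60 panel at the NCI Developmental Therapeutics Program. Only compounds active in the 10 µM screen went to dose-response testing. GI50, the concentration giving 50% of maximal inhibition of proliferation, and TGI, the concentration giving total growth inhibition, were derived from the dose-response curves.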
# Hs-578T = experiment: Growth inhibition of human Hs-578T cells assessed as cell growth at 0.1 uM incubated for 48 hrs by sulforhodamine B assay relative to control; settings: read-out: Activity
# HCT-15 [3] = experiment: Growth inhibition of human HCT-15 cells assessed as cell growth at 1 uM incubated for 48 hrs by sulforhodamine B assay relative to control; settings: read-out: Activity
# NCI-H460 = experiment: Growth inhibition of human NCI-H460 cells assessed as cell growth at 0.01 uM incubated for 48 hrs by sulforhodamine B assay relative to control; settings: read-out: Activity
# CAKI-1 = experiment: Growth inhibition of human CAKI-1 cells incubated for 48 hrs by sulforhodamine B assay
# Outline: (§3)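 NCI Developmental Therapeutics Program NCI60 panel. Compounds that were active in the 10 µM one-dose screen went on to dose–response testing. Growth at each concentration is expressed relative to untreated control (100%). GI50 (concentration giving 50% of maximal inhibition of proliferation) and TGI (concentration giving total growth inhibition) were derived from the curves.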
# MDA-MB-435 [4] = experiment: Growth inhibition of human MDA-MB-435 cells assessed as cell growth at 1 uM incubated for 48 hrs by sulforhodamine B assay relative to control; settings: read-out: Activity
# UACC-62 [5] = experiment: Growth inhibition of human UACC-62 cells assessed as cell growth at 100 uM incubated for 48 hrs by sulforhodamine B assay relative to control; settings: read-out: Activity
# SR [6] = experiment: Growth inhibition of human SR cells incubated for 48 hrs by sulforhodamine B assay; outline: as §1
# A549 [7] = experiment: Growth inhibition of human A549/ATCC cells incubated for 48 hrs by sulforhodamine B assay; outline: as §3
# HCT-15 [8] = experiment: Growth inhibition of human HCT-15 cells assessed as cell growth at 100 uM incubated for 48 hrs by sulforhodamine B assay relative to control; settings: read-out: Activity
# SW-620 = experiment: Growth inhibition of human SW-620 cells assessed as cell growth at 1 uM incubated for 48 hrs by sulforhodamine B assay relative to control; settings: read-out: Activity
# SF-268 = experiment: Growth inhibition of human SF-268 cells assessed as cell growth at 0.1 uM incubated for 48 hrs by sulforhodamine B assay relative to control; settings: read-out: Activity
# DU-145 = experiment: Growth inhibition of human DU-145 cells incubated for 48 hrs by sulforhodamine B assay; outline: as §3
# OVCAR-8 = experiment: Growth inhibition of human OVCAR-8 cells assessed as cell growth at 1 uM incubated for 48 hrs by sulforhodamine B assay relative to control; settings: read-out: Activity
# SN12C = experiment: Growth inhibition of human SN12C cells assessed as cell growth at 100 uM incubated for 48 hrs by sulforhodamine B assay relative to control; settings: read-out: Activity
# MDA-MB-468 = experiment: Growth inhibition of human MDA-MB-468 cells assessed as cell growth at 100 uM incubated for 48 hrs by sulforhodamine B assay relative to control; settings: read-out: Activity
# OVCAR-3 = experiment: Growth inhibition of human OVCAR-3 cells assessed as cell growth at 100 uM incubated for 48 hrs by sulforhodamine B assay relative to control; settings: read-out: Activity
# SNB-19 [9] = experiment: Growth inhibition of human SNB-19 cells assessed as cell growth at 0.01 uM incubated for 48 hrs by sulforhodamine B assay relative to control; settings: read-out: Activity
# RPMI-8226 = experiment: Growth inhibition of human RPMI-8226 cells assessed as cell growth at 1 uM incubated for 48 hrs by sulforhodamine B assay relative to control; settings: read-out: Activity
# ACHN [10] = experiment: Growth inhibition of human ACHN cells assessed as cell growth at 0.1 uM incubated for 48 hrs by sulforhodamine B assay relative to control; settings: read-out: Activity
# COLO 205 = experiment: Growth inhibition of human COLO 205 cells incubated for 48 hrs by sulforhodamine B assay; outline: as §3
# SR [11] = experiment: Growth inhibition of human SR cells assessed as cell growth at 0.01 uM incubated for 48 hrs by sulforhodamine B assay relative to control; settings: read-out: Activity
# SK-MEL-2 = experiment: Growth inhibition of human SK-MEL-2 cells incubated for 48 hrs by sulforhodamine B assay; outline: as §1
# ACHN [12] = experiment: Growth inhibition of human ACHN cells incubated for 48 hrs by sulforhodamine B assay; outline: as §3
# BT-549 = experiment: Growth inhibition of human BT-549 cells assessed as cell growth at 1 uM incubated for 48 hrs by sulforhodamine B assay relative to control; settings: read-out: Activity
# A549 [13] = experiment: Growth inhibition of human A549/ATCC cells assessed as cell growth at 100 uM incubated for 48 hrs by sulforhodamine B assay relative to control; settings: read-out: Activity; outline: as §3
# IGROV-1 = experiment: Growth inhibition of human IGROV-1 cells assessed as cell growth at 0.1 uM incubated for 48 hrs by sulforhodamine B assay relative to control; settings: read-out: Activity
# SNB-75 = experiment: Growth inhibition of human SNB-75 cells assessed as cell growth at 100 uM incubated for 48 hrs by sulforhodamine B assay relative to control; settings: read-out: Activity
# MDA-MB-435 [14] = experiment: Growth inhibition of human MDA-MB-435 cells assessed as cell growth at 100 uM incubated for 48 hrs by sulforhodamine B assay relative to control; settings: read-out: Activity
# KM12 = experiment: Growth inhibition of human KM12 cells incubated for 48 hrs by sulforhodamine B assay; outline: as §2
# M14 = experiment: Growth inhibition of human M14 cells assessed as cell growth at 1 uM incubated for 48 hrs by sulforhodamine B assay relative to control; settings: read-out: Activity
# [15] = read-out: LC50 (the source's name)
smiles,measurement,setting,value
Nc1c(C(=O)Nc2ccccc2)sc2nc3c(cc12)CN(Cc1ccccc1)CC3,growth at 100 µM,SNB-19 [1],25%
same,GI50,UACC-62 [2],13.9 µM
same,LC50,UACC-62 [2],> 100 µM
same,TGI,UACC-62 [2],> 100 µM
same,growth at 1 µM,RXF 393,87%
same,growth at 0.1 µM,K562,99%
same,GI50,MCF7,12.1 µM
same,TGI,MCF7,> 100 µM
same,CC50,MCF7; [15],> 100 µM
same,growth at 0.1 µM,Hs-578T,92%
same,growth at 1 µM,HCT-15 [3],94%
same,growth at 0.01 µM,NCI-H460,101%
same,GI50,CAKI-1,19.7 µM
same,TGI,CAKI-1,> 100 µM
same,CC50,CAKI-1; [15],> 100 µM
same,growth at 1 µM,MDA-MB-435 [4],68%
same,growth at 100 µM,UACC-62 [5],6%
same,GI50,SR [6],13.1 µM
same,LC50,SR [6],> 100 µM
same,TGI,SR [6],> 100 µM
same,GI50,A549 [7],13.9 µM
same,TGI,A549 [7],> 100 µM
same,CC50,A549 [7]; [15],> 100 µM
same,growth at 100 µM,HCT-15 [8],25%
same,growth at 1 µM,SW-620,86%
same,growth at 0.1 µM,SF-268,99%
same,GI50,DU-145,14.8 µM
same,TGI,DU-145,> 100 µM
same,CC50,DU-145; [15],> 100 µM
same,growth at 1 µM,OVCAR-8,98%
same,growth at 100 µM,SN12C,47%
same,growth at 100 µM,MDA-MB-468,22%
same,growth at 100 µM,OVCAR-3,20%
same,growth at 0.01 µM,SNB-19 [9],93%
same,growth at 1 µM,RPMI-8226,93%
same,growth at 0.1 µM,ACHN [10],91%
same,GI50,COLO 205,24 µM
same,LC50 (concentration killing 50% of cells),COLO 205,> 100 µM
same,TGI,COLO 205,> 100 µM
same,growth at 0.01 µM,SR [11],98%
same,GI50,SK-MEL-2,20.3 µM
same,LC50,SK-MEL-2,> 100 µM
same,TGI,SK-MEL-2,> 100 µM
same,GI50,ACHN [12],5.5 µM
same,TGI,ACHN [12],> 100 µM
same,CC50,ACHN [12]; [15],> 100 µM
same,growth at 1 µM,BT-549,90%
same,growth at 100 µM,A549 [13],17%
same,growth at 0.1 µM,IGROV-1,98%
same,growth at 100 µM,SNB-75,-49%
same,growth at 100 µM,MDA-MB-435 [14],-6%
same,GI50,KM12,19.1 µM
same,LC50,KM12,> 100 µM
same,TGI,KM12,> 100 µM
same,growth at 1 µM,M14,91%
